MrgX1 PAM – allosterically activates human MrgX1 receptor signaling; Q96LB2; MrgX1-HEK293, Fluo-4 calcium flux, FDSS; active compounds read high; B-score at 10 µM; actives 0.63% (n = 310,000);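 active = plate-corrected calcium response at least 3 library SD above typical, normal starting fluorescence, not activating the receptor alone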;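 note: compound read alongside a low EC10 to EC30 dose of BAM8-22 agonist; peak minus trough fluorescence over baseline measured at the second addition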
Target sequence (Q96LB2 whole entry, looked up): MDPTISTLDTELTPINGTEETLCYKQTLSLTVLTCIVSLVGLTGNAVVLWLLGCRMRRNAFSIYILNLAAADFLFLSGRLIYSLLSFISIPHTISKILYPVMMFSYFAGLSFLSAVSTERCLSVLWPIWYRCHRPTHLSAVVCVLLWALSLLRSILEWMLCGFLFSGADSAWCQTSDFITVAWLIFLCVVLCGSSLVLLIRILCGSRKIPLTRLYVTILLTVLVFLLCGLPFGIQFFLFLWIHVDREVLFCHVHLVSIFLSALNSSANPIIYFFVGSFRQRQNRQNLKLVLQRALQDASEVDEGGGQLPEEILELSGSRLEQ
RGS4 act – potentiators or activators of RGS4; HEK293 M3R/inducible RGS4, carbachol calcium flux Fluo4; active compounds read low; B-score at 10 µM; actives 0.92% (n = 310,000); AID 463111;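 active = B-score of the integrated calcium signal more than 4 SD below the library mean, with starting fluorescence not abnormally high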;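 note: negative B-score means reduced calcium response which marks RGS4 activation or potentiation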
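System: HEK293 FlpIn-TREx cells, stable M3R, doxycycline-inducible RGS4. Timing: overnight RGS4 induction, 30 min dye load 37 °C, 20 min compound RT. Also added: carbachol, ECmax concentration. Measured by: Fluo4 fluorescence kinetic imaging of calcium. Evaluation: integrated calcium ratio converted to B score.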
MrgX1 antagonist – human MrgX1 receptor antagonism, primary screen; Q96LB2; MRGX1-HEK293 calcium flux, Fluo-4, BAM8-22 antagonism; active compounds read low; B-score at 10 µM; actives 1.3% (n = 310,000);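 active = calcium-response B-score plate-corrected more than 3 library SD below zero, starting fluorescence within 5 deviations, no agonist response on first addition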;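 note: peak minus trough fluorescence over baseline after final BAM8-22 challenge near maximal dose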
RGS4 inh – human RGS4 inhibition; P49798; HEK293 M3R/RGS4 inducible, Fluo-4 calcium flux; active compounds read high; triggered by carbachol at its EC20; B-score at 10 µM; actives 0.45% (n = 310,000);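 active = B-score, a plate-corrected calcium signal, over three deviations above library mean, with baseline fluorescence within five deviations of library mean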;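 note: RGS4 expression induced by doxycycline in cells with stable M3 receptor; B-score is computed from the integrated fluorescence ratio over baseline after carbachol; higher B-score means a larger calcium signal and so more RGS4 inhibition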
Target sequence (P49798 whole entry, looked up): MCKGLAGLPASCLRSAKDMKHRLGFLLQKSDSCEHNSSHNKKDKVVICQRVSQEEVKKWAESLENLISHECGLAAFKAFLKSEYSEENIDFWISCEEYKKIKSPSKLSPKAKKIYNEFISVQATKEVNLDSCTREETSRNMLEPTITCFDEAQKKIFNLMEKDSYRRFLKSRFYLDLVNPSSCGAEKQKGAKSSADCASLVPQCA
MrgX1 ag – activates human MrgX1 receptor signaling; MrgX1-HEK293 cells, Fluo-4 calcium fluorescence, agonist mode; active compounds read high; actives 0.44% (n = 310,000); B-score at 10 µM; AID 588627;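 active = calcium response B-score plate-corrected fluorescence ratio at least 3 library SD, with starting fluorescence B-score inside 5 SD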
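System – MrgX1-expressing HEK293 cells · Incubation – cells plated overnight, dye loaded 0.5 h 37 °C, 0.5 h room temperature · Technique – kinetic Fluo-4 NW fluorescence of intracellular calcium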
RGS4 act valid – confirmation of RGS4 activators. shares compounds with RGS4 act. HEK293 M3R/RGS4 inducible, carbachol calcium flux Fluo4. inhibition, % at 10 µM. actives 89% (n = 1,100);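 active = inhibition above 3 SD of the buffer control wells, cut at about 41% in these data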;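 note: signal is the integrated peak-minus-minimum Fluo4 fluorescence over baseline ratio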
RGS4 act ctr – RGS4 activator counter-screen hit in non-induced cells; shares compounds with RGS4 act; HEK293 M3R non-induced RGS4, Fluo4 calcium flux; after carbachol challenge at its EC90; inhibition, % at 10 µM; actives 82% (n = 1,100);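 active = inhibition exceeding 3 SD of buffer-only control wells, cut at about 26% in these data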;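 note: percent drop in integrated peak-minus-baseline over baseline Fluo4 ratio after carbachol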
* = called active by the depositor; i = inactive; · = no result given. A selection: hits, their analogues and other compounds. The true share with any hit is near 3.5%.

SMILES	MrgX1 PAM	RGS4 act	MrgX1 antagonist	RGS4 inh	MrgX1 ag	RGS4 act valid	RGS4 act ctr
Cc1cc(C)c(C#N)c(Nc2cccc(C)c2C)n1	i	i	i	i	i	·	·
CC(C)(C)C(=O)Nc1nc(C2CCCN2S(=O)(=O)c2ccc(Cl)cc2)cs1 (stereo not given)	i	i	i	i	i	·	·
Cc1cccc(C(=O)NC(=S)NNC(=O)COc2ccc(Cl)cc2)c1	·	-11*	·	i	·	58*	50*
CN1C(C(=O)NCc2ccco2)CC2Cn3c(nc4cc(Cl)c(Cl)cc43)C21 (stereo not given)	i	i	i	i	i	·	·
Cc1c(N/C(=N/S(=O)(=O)c2ccc(Cl)cc2)c2ccccc2)c(=O)n(-c2ccccc2)n1C	i	i	i	i	i	·	·
CC(Cc1cccs1)NC(=S)Nc1ccc(Cl)cc1 (stereo not given)	i	-8*	i	i	i	48*	84*
CC1CC(OC(=O)C(O)c2ccccc2)CC(C)(C)N1C (stereo not given)	i	-10*	i	i	i	77*	38*
O=C(c1ccncc1)c1ccc(N2CCN(C3CC(=O)N(Cc4ccccc4)C3=O)CC2)cc1 (stereo not given)	i	i	i	i	i	·	·
O=c1c2ccccc2nc(-c2ccccc2Cl)n1O	i	i	i	i	i	·	·
O=C(/C=C/c1ccoc1)c1ccccc1O	i	i	i	i	i	·	·
CC(=O)Nc1ccc2c(c1)CCCC2	i	i	i	i	i	·	·
Cc1cc(N2CCCCC2)n2ncc(-c3ccccc3)c2n1	i	-8.1*	i	i	i	94*	87*
Nc1ccn(Cc2ccc(F)cc2)n1	i	i	i	i	i	·	·
CC1CC(C)(C)N(C(=O)CSc2ccc(-c3ccc(F)cc3)nn2)c2ccccc21 (stereo not given)	i	-13*	i	i	i	94*	72*
COc1ccccc1C1c2ccc3ccccc3c2Oc2ncn(CCN(C)C)c(=N)c21 (stereo not given)	i	-8.3*	i	i	i	86*	67*
CCOC(=O)c1ccc(-n2c(CCC(=O)O)ccc2-c2cccs2)cc1	i	i	i	i	i	·	·
CCOC(=O)c1c(C(C)(C)C)oc2ccc(OCC#N)cc12	i	-8.8*	i	i	i	92*	92*
O=C(N/N=C/c1ccc(N2CCOCC2)cc1)c1cccs1	i	i	i	i	i	·	·
CCOc1ccccc1N(C(C)=O)S(=O)(=O)c1ccc(Cl)cc1	i	i	i	i	i	·	·
O=C(O)C(NC(=O)C1CCCN1C(=O)OCc1ccccc1)c1ccccc1 (stereo not given)	i	i	i	i	i	·	·
OCCC1CN(Cc2ccc(-c3ccco3)cc2)CCN1Cc1ccsc1 (stereo not given)	i	-7.7*	i	i	i	74*	84*
CCCCN(C)C(=O)c1cc2c(Cl)nc3ccccc3c2s1	i	-8.7*	i	i	i	59*	45*
O=C(O)c1ccc2c(c1)OCCCO2	i	i	i	i	i	·	·
CC1(C)CC(=O)c2sc(NC(=O)c3ccccc3)nc2C1	i	i	i	i	i	·	·
Cc1ccc(C)c(N2CCN(C(=O)c3cc4c(C)nc5ccccc5c4o3)CC2)c1	i	-8.5*	i	i	i	89*	68*
SMILES	MrgX1 PAM	RGS4 act	MrgX1 antagonist	RGS4 inh	MrgX1 ag	RGS4 act valid	RGS4 act ctr
CC[C@H](C)[C@H](NC(=O)c1ccccc1)C(=O)Nc1ccc(S(=O)(=O)Nc2cc(C)nc(C)n2)cc1	i	i	i	i	i	·	·
O=c1c(Cc2ccc(F)cc2)c(O)ccn1CCc1ccccn1	i	i	i	i	i	·	·
O=C(NC1CCN(Cc2ccccc2)CC1)C1COc2ccccc2O1 (stereo not given)	i	-8.5*	i	i	i	92*	87*
CC(C)C(c1nnnn1C(C)(C)C)N1CCN(c2cccc(Cl)c2)CC1 (stereo not given)	i	i	i	i	i	·	·
C/C(=N\NC(=O)c1ccc(CN2CCc3ccccc3C2)cc1)c1ccccc1O	i	-14*	-5*	i	i	94*	96*
Cc1cc(F)ccc1S(=O)(=O)NCC(c1cccnc1)N1CCc2ccccc21 (stereo not given)	i	i	i	i	i	·	·
CCOc1ccc2[nH]c3c(N4CCc5ccccc5C4)ncnc3c2c1	i	-8.5*	i	i	i	94*	72*
COc1ccc(C(=O)Nc2ccccc2N2CCN(C(=O)c3ccccc3)CC2)cc1Br	i	-9.4*	i	i	i	64*	26*
O=C(NCCc1ccccc1)C(=O)NCC1CCCN1S(=O)(=O)c1ccccc1 (stereo not given)	i	-9.6*	i	i	i	68*	26*
COc1ccccc1/C=C/CN1CCC(n2nccc2NC(=O)CCc2ccccc2)CC1	i	-8.2*	i	i	i	61*	84*
O=C(CCNC(=O)c1ccc(Cl)cc1)Nc1ccc(S(=O)(=O)N2CCCCC2)cc1	i	i	i	i	i	·	·
O=C(c1ccc2c(c1)OCO2)C1CCCN(Cc2ccccc2OC(F)F)C1 (stereo not given)	i	-7.7*	i	i	i	72*	30*
O=S(=O)(Nc1nc2ccccc2[nH]1)c1ccccc1	i	-8.2*	i	i	i	91*	39*
Oc1ccc(Nc2nc(N3CCCC3)c3ccccc3n2)cc1	i	-8.2*	i	i	i	91*	65*
Cc1ccc(CC(=O)NNC(=O)c2ccncc2)cc1C	i	i	i	i	i	·	·
CCOC(=O)C1=C(C)OC(N)=C(C#N)C1c1cc2c(cc1Br)OCO2 (stereo not given)	i	-8.7*	i	i	i	90*	65*
N#CC1=C(N)OC2=C(C(=O)CC(c3ccccc3)C2)C1c1ccc2c(c1)OCO2 (stereo not given)	i	-8.2*	i	i	i	92*	68*
COc1c2c(nc3occc13)C(CCC(C)(C)O)(OC)C(O)CC2 (stereo not given)	i	i	i	i	i	·	·
CCOc1cc(CN2CCCCC2)ccc1OC	i	i	i	i	i	·	·
